Key:
[1] = system: hepatic de novo lipogenesis (DNL); experiment: Fructose-stimulated fractional hepatic DNL; type: in vivo, human; settings: for Inhibition of fasting-adjusted fractional DNL AUEC relative to placebo: 10-hour period; for Inhibition of fasting-adjusted fractional DNL AUEC relative to placebo / Mean reduction of fasting-adjusted DNL at 10 hours postdose relative to placebo: mean ± SEM
Method in brief: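 Overweight/obese men (18–50 y, BMI 25–32 kg/m²), 10/dose, placebo crossover, ≥5-day washout, fasted from hour −12. IV [1-13C]acetate (10 g in 1,000 mL 0.45% saline, 50 mL/hour, 19 h) from hour −9; capsule at hour 0; fructose 250 mg/kg every 30 min to hour +9.5. VLDL-TG palmitate by GC-MS/MIDA, hours −1 to +10; fasting-baseline-subtracted, AUEC, expressed relative to placebo.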

[2] = Safety: treatment-emergent adverse events after a single oral dose; type: in vivo, human
Method in brief: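 TEAEs were any events after study medication and were coded to MedDRA v18.0. Events were attributed to the period's treatment, and events between acetate infusion and first dosing were counted separately. Monitoring included physical exams, vital signs (hours 0, 5.5, 10.5), clinical laboratory tests (day −1 and hour 10) and screening ECG.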

[3] = Plasma pharmacokinetics after a single oral dose; type: in vivo; settings: human
Method in brief: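 Single oral capsule dose with 240 mL water in fasted men during fructose feeding, n = 10/group. Plasma was sampled predose and hourly through 10 h. Levels were measured by validated HPLC-MS/MS, with a lower limit of quantitation of 0.5 ng/mL. Noncompartmental parameters were calculated from actual sample times.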

[4] = Serum lipids, leptin, adiponectin, glucose and blood ketones; type: in vivo, human; settings: single dose of 20, 50, or 200 mg
Method in brief: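 Blood was drawn at protocol-specified times during the fasted, fructose-fed crossover periods. Serum lipids and blood ketones (ketometer) were measured by a clinical laboratory. Leptin and adiponectin were measured by solid-phase ELISA.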

[5] = system: hepatic de novo lipogenesis (DNL); experiment: PK-PD analysis of plasma exposure versus fractional DNL; type: in vivo, human; settings: all dose groups
Method in brief: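 Each subject's time-matched plasma levels (sampled predose and hourly to 10 h, HPLC-MS/MS) were paired with fasting-adjusted fractional DNL at every sampling point for every dose group. The plasma levels at which 70% and 90% inhibition of maximal DNL occurred were read from these paired data.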

[6] = Hepatic extraction in preclinical studies; type: in vivo; settings: cynomolgus monkeys, unpublished data
[7] = single doses between 30 and 1,000 mg; healthy adults; cited from earlier work
hepatic DNL = settings: subjects with type 2 diabetes mellitus and hypertriglyceridemia; cited from earlier work

COc1ccccc1[C@H](Cn1c(=O)n(C(C)(C)C(=O)O)c(=O)c2c(C)c(-c3ncco3)sc21)OC1CCOCC1 [NDI‐010976]
Inhibition of fasting-adjusted fractional DNL AUEC relative to placebo ([1]; 20 mg single oral dose): approximately 70 ± 6%
Mean reduction of fasting-adjusted DNL at 10 hours postdose relative to placebo ([1]; 20 mg single oral dose): approximately 41 ± 9%
Inhibition of fractional DNL at 2 hours postdose ([1]; 20 mg, mean ± standard deviation): 60 ± 26%
Inhibition of DNL by fasting-adjusted DNL AUEC, all subjects ([1]; 50 mg single dose, 10-hour period vs matched placebo period): > 70%
Inhibition of fasting-adjusted fractional DNL AUEC relative to placebo ([1]; 50 mg single oral dose): ~85 ± 3%
Mean reduction of fasting-adjusted DNL at 10 hours postdose relative to placebo ([1]; 50 mg single oral dose): ~53 ± 9%
Inhibition of DNL, all subjects ([1]; 200 mg single dose): complete or near complete inhibition of DNL
Inhibition of fasting-adjusted fractional DNL AUEC relative to placebo ([1]; 200 mg single oral dose): ~104 ± 2%
Mean reduction of fasting-adjusted DNL at 10 hours postdose relative to placebo ([1]; 200 mg single oral dose): ~94 ± 4%
Number of subjects with TEAEs (% of subjects dosed) ([2]; 20 mg): 3 (33%) subjects (%)
Number of subjects without TEAEs (% of subjects dosed) ([2]; 20 mg): 6 (67%) subjects (%)
Number of subjects with TEAEs (% of subjects dosed) ([2]; 50 mg): 7 (70%) subjects (%)
Number of subjects without TEAEs (% of subjects dosed) ([2]; 50 mg): 3 (30%) subjects (%)
Number of subjects with TEAEs (% of subjects dosed) ([2]; 200 mg): 5 (50%) subjects (%)
Number of subjects without TEAEs (% of subjects dosed) ([2]; 200 mg): 5 (50%) subjects (%)
Number of subjects with TEAEs (% of subjects dosed) ([2]; Total, all doses): 15 (52%) subjects (%)
Number of subjects without TEAEs (% of subjects dosed) ([2]; Total, all doses): 14 (48%) subjects (%)
Deaths, serious AEs, Grade 3 or higher TEAEs ([2]; single oral doses 20 to 200 mg): no deaths, serious AEs, or Grade 3 or higher TEAEs
Safety and tolerability ([2]; single oral doses 20 to 200 mg): safe and well tolerated
Tmax [3]: 1 to 2 h
Cmax ([3]; 20 mg): 43.4 ng/mL
concentration at 2 h ([3]; 20 mg): 5.7 to 23.5 ng/mL
Effects on serum glucose, lipids, leptin, adiponectin, blood ketones [4]: no significant NDI‐010976 effects
Plasma concentration associated with at least 70% inhibition of fractional DNL ([5]; one data point outlier): > 2.2 ng/mL
Plasma concentration yielding >90% inhibition of fractional DNL ([5]; two data point outliers): > 4.0 ng/mL
Hepatic extraction [6]: approximately 94%
Tolerability [7]: well tolerated

CCc1ccc(CCOc2ccc(CC3SC(=O)NC3=O)cc2)nc1 (stereo not shown) [pioglitazone]
Reduction of hepatic DNL (hepatic DNL): 40%
